What was measured:
[1] = Bioavailability in rat; assay type: ADME, organism-based; conditions: in vivo
[2] = test system: Rattus norvegicus; test: Plasma concentration after 3 mg/kg peroral dosing in rat at 6 hr; assay type: ADME, organism-based; set-up: dose 3 mg/kg, route oral; conditions: in vivo, po
[3] = test system: Rattus norvegicus; test: Plasma concentration after 3 mg/kg peroral dosing in rat at 4 hr; assay type: ADME, organism-based; set-up: dose 3 mg/kg, route oral; conditions: in vivo, po
[4] = test system: Rattus norvegicus; test: Plasma concentration of 3 mg/kg iv after 2 hr in rats; assay type: ADME, organism-based; set-up: dose 3 mg/kg, route intravenous; conditions: in vivo
In short: (§1)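 Rats given compound intravenously and orally in solution. Three rats per time point sampled for plasma drug levels. Pharmacokinetic parameters calculated from the plasma concentration–time data using standard equations. Data reported as mean ± SEM.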

[5] = biological target: Substance-P receptor (Homo sapiens, UniProt P25103); test: Displacement of [125 I]-Tyr8 SP from the cloned human Tachykinin receptor 1 expressed in CHO cells; assay type: cell-based
Substance-P receptor, sequence (P25103 whole entry): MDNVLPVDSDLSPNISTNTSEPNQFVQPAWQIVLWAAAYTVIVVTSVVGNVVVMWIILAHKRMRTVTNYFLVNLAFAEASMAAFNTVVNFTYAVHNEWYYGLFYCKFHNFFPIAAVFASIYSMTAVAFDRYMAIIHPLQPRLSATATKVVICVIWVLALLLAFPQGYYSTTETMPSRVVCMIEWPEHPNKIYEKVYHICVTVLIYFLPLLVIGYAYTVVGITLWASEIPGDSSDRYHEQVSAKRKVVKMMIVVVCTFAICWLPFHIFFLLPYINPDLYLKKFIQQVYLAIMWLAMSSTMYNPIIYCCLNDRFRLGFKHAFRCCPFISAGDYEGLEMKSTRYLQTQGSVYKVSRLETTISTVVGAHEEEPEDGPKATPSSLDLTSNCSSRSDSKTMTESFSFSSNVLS

[6] = test system: Rattus norvegicus; test: Plasma concentration of 3 mg/kg iv after 0.5 hr in rats; assay type: ADME, organism-based; set-up: dose 3 mg/kg, route intravenous; conditions: in vivo; in short: as §1
[7] = test system: Rattus norvegicus; test: Plasma concentration of 3 mg/kg iv after 0.25 hr in rats; assay type: ADME, organism-based; set-up: dose 3 mg/kg, route intravenous; conditions: in vivo; in short: as §1
[8] = Plasma clearance after intravenous administration iv dosing of 3 mg/kg in rat; assay type: ADME, organism-based; set-up: dose 3 mg/kg, route intravenous
[9] = test system: Rattus norvegicus; test: Plasma concentration after 3 mg/kg peroral dosing in rat at 0.083 h; assay type: ADME, organism-based; set-up: dose 3 mg/kg, route oral; conditions: in vivo, po
[10] = test system: Rattus norvegicus; test: Plasma concentration after 3 mg/kg peroral dosing in rat at 0.25 hr; assay type: ADME, organism-based; set-up: dose 3 mg/kg, route oral; conditions: in vivo, po
[11] = test system: Rattus norvegicus; test: Plasma concentration after 3 mg/kg peroral dosing in rat at 0.5 hr; assay type: ADME, organism-based; set-up: dose 3 mg/kg, route oral; conditions: in vivo, po
[12] = test system: Rattus norvegicus; test: Plasma concentration of 3 mg/kg iv after 1 hr in rats; assay type: ADME, organism-based; set-up: dose 3 mg/kg, route intravenous; conditions: in vivo; in short: as §1
[13] = test system: Rattus norvegicus; test: Plasma concentration after 3 mg/kg peroral dosing in rat at 8 hr; assay type: ADME, organism-based; set-up: dose 3 mg/kg, route oral; conditions: in vivo, po
[14] = test system: Rattus norvegicus; test: Plasma concentration of 3 mg/kg iv after 6 hr in rats; assay type: ADME, organism-based; set-up: dose 3 mg/kg, route intravenous; conditions: in vivo; in short: as §1
[15] = Plasma volume of distribution of the 3 mg/kg in rat; assay type: ADME, organism-based; set-up: dose 3 mg/kg; in short: as §1
[16] = test system: Rattus norvegicus; test: Plasma concentration after 3 mg/kg peroral dosing in rat at 1 hr; assay type: ADME, organism-based; set-up: dose 3 mg/kg, route oral; conditions: in vivo, po
[17] = test system: Rattus norvegicus; test: Plasma concentration after 3 mg/kg peroral dosing in rat at 2 hr; assay type: ADME, organism-based; set-up: dose 3 mg/kg, route oral; conditions: in vivo, po
[18] = test system: Rattus norvegicus; test: Plasma concentration of 3 mg/kg iv after 4 hr in rats; assay type: ADME, organism-based; set-up: dose 3 mg/kg, route intravenous; conditions: in vivo; in short: as §1
[19] = organism: Oryctolagus cuniculus; test: Displacement of [3H]diltiazem from rabbit skeletal muscle calcium channel; assay type: tissue-based; conditions: Muscle tissue
[20] = test system: Cavia porcellus; test: Inhibition of SP- induced dermal guinea pig after peroral administration; assay type: functional; conditions: read-out: ID50 (the source's name)
In short: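 Guinea pigs dosed orally with antagonist, then challenged 1 h later with intradermal substance P. Vascular leakage measured as extravasation of Evans blue dye. ID50 (mg/kg po) taken from dose-response data, 5-12 animals per data point.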

[21] = test system: Rattus norvegicus; test: Inhibition of […] of the rat after intravenous administration; assay type: functional; conditions: read-out: ID50 (the source's name)
In short: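 Rats given test compound intravenously. Plasma extravasation in the dura mater measured, n = 8-10. ID50 reported in mg/kg iv.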

[22] = organism: Rattus norvegicus; test: Degradation of compound in incubations at 25 uM with normal rat liver microsomes after 15 min relative to initial concentration of 1 uM; assay type: functional
In short: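 Incubated at 25 µM with normal rat liver microsomes; P-450 at 1.45 nM/mg microsomal protein. Sampled at 15 min, 1 h, 4 h and 24 h. Remaining substrate reported relative to an initial level of 1.0, n = 1.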

Which bioavailability [1] does the source give for `FC(F)(F)c1cc(CO[C@H]2CCCN(Cc3nnc[nH]3)[C@H]2c2ccccc2)cc(C(F)(F)F)c1` here?
Its bioavailability is 18%.

And the Concentration [2]?
Its Concentration is under 10 ng/mL.

And the Concentration [3]?
The Concentration was 11.2 ng/mL.

What about the Concentration [4] of the same compound?
Its Concentration is 71.3 ng/mL.

And the IC50 [5]?
Its IC50 is 0.22 nM.

What about the Concentration [6] of the same compound?
Its Concentration is 581 ng/mL.

And the Concentration [7]?
Its Concentration is 826 ng/mL.

And the clearance [8]?
The clearance was 44 mL/min/kg.

And the Concentration [9]?
The Concentration was 40.1 ng/mL.

What about the Concentration [10] of the same compound?
The Concentration was 116 ng/mL.

And the Concentration [11]?
The Concentration was 35.1 ng/mL.

And the Concentration [12]?
Its Concentration is 304 ng/mL.

And the Concentration [13]?
The Concentration was under 10 ng/mL.

What about the Concentration [14] of the same compound?
Its Concentration is under 10 ng/mL.

And the Vd [15]?
The Vd was 2.6 L/kg.

What about the Concentration [16] of the same compound?
The Concentration was 33.7 ng/mL.

What about the Concentration [17] of the same compound?
Its Concentration is 36.9 ng/mL.

And the Concentration [18]?
Its Concentration is 13.2 ng/mL.

With `FC(F)(F)c1cc(CO[C@H]2CCCN(Cc3nnco3)[C@H]2c2ccccc2)cc(C(F)(F)F)c1` as the compound, how does the IC50 [5] read?
Its IC50 is 0.97 nM.

What about the Binding affinity [19] of the same compound?
The Binding affinity was 10 µM.

For `FC(F)(F)c1cc(CO[C@H]2CCCN(Cc3ccco3)[C@H]2c2ccccc2)cc(C(F)(F)F)c1`, which IC50 [5] is on record?
The IC50 was 36 nM.

For `FC(F)(F)c1cc(CO[C@H]2CCCN(Cc3nc[nH]n3)[C@H]2c2ccccc2)cc(C(F)(F)F)c1`, which ED50 [20] is on record?
Its ED50 is 0.4 mg/kg.

What about the Binding affinity [19] of the same compound?
Its Binding affinity is over 100 µM.

What about the ED50 [21] of the same compound?
The ED50 was 0.008 mg/kg.

Which IC50 [5] does the source give for `FC(F)(F)c1cc(CO[C@H]2CCCN(Cc3nnn[nH]3)[C@H]2c2ccccc2)cc(C(F)(F)F)c1` here?
Its IC50 is 43 nM.

What does the source list for `FC(F)(F)c1cc(CO[C@H]2CCCN(Cc3cocn3)[C@H]2c2ccccc2)cc(C(F)(F)F)c1`?
Relative oncentration [22]: 0.05 µM; IC50 [5]: 1 nM; Binding affinity [19]: 23 µM

For `COc1ccccc1CN[C@H]1CCCN[C@H]1c1ccccc1` [CP-99994], which ED50 [20] is on record?
Its ED50 is 1.6 mg/kg.

What about the Binding affinity [19] of the same compound?
The Binding affinity was 4 µM.

And the ED50 [21]?
Its ED50 is 0.052 mg/kg.

Source: ChEMBL document CHEMBL1129245, “N-heteroaryl-2-phenyl-3-(benzyloxy)piperidines: a novel class of potent orally active human NK1 antagonists” (J Med Chem, 1996)
